Measurements as given in PMC6512341 (ACS chemical neuroscience, 2018).

Assays:
HDAC6 [1] = target: T1, HDAC6 (Homo sapiens, UniProt Q9UBN7); assay: HDAC1–11 enzyme assays; format: biochemical; settings: for HDAC6 activity (in words): Figure 1a, compared with phenylhydroxamate 1
T1 sequence (Q9UBN7 1-1215): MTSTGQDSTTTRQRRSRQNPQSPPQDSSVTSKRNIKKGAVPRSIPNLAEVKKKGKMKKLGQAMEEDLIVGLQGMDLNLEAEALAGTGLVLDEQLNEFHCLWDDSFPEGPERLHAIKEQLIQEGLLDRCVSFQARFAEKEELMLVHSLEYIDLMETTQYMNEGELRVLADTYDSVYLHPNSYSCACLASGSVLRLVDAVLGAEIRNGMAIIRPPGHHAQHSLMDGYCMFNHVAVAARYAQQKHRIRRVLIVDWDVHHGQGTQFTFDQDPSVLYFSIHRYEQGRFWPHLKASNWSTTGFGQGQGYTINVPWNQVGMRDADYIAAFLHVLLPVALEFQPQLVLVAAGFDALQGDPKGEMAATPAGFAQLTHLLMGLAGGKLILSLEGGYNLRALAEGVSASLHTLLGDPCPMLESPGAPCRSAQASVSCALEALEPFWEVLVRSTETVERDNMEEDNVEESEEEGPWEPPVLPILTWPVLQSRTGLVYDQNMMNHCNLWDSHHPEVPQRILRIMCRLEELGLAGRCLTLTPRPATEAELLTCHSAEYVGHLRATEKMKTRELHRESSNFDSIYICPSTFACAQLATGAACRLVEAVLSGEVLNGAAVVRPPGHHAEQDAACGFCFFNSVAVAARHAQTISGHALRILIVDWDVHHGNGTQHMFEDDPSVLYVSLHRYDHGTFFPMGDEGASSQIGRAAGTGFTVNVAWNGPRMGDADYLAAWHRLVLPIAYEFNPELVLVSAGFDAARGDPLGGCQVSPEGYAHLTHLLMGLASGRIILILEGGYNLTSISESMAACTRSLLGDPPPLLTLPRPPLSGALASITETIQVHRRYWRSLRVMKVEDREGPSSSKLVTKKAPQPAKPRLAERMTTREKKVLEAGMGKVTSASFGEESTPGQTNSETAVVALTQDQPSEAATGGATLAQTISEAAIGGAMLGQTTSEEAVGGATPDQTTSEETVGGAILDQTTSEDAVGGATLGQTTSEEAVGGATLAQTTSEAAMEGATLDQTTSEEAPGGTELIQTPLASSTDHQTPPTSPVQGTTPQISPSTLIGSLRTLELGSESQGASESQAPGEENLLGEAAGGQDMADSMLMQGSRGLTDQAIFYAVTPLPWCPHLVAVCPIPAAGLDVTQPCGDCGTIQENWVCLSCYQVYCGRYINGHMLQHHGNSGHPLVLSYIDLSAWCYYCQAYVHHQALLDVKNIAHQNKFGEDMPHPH

MDCK-MDR1 cell line = assay: Permeability studies in MDCK-MDR1 cells; format: in vitro ADME; settings: MDCK-MDR1 cell line
MDR1 = assay: Permeability studies in MDCK-MDR1 cells; format: in vitro ADME; settings: dog, MDCK-MDR1
[2] = Brain/plasma pilot PK studies of TubA; format: in vivo; settings: IV administration, WT mice
[3] = cited from earlier work
MDR1 (P-gp) = assay: Permeability studies in MDCK-MDR1 cells; format: in vitro ADME; settings: dog, MDCK-MDR1, efflux ratio, MDCK-MDR1 cell line
acetylated α-tubulin [4] = assay: α-Tubulin acetylation studies in HEK293 cells; format: cell-based; settings: tested at 0.01, 0.1, 1, and 10 μM
How it was run: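 HEK293 cells plated 24 h ahead and treated at 70% confluency with 10 nM–10 µM. Lysed in MPER with protease inhibitors; 2 µg protein boiled, run on 12% gel, transferred to PVDF. Blocked in 5% milk/TBST; anti-acetyl-tubulin 1:3000 overnight at 4 °C, then HRP secondary 1:5000; ECL. Reprobed for total α-tubulin at 1:1000. Densitometric ratio normalized to 10 µM reference HDAC6 inhibitor; n = 3–4; one-way ANOVA vs vehicle.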

class IIa isoforms = assay: HDAC1–11 enzyme assays; format: biochemical, human; settings: Figure 2b and c
How it was run: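 Human full-length recombinant HDAC4, 5, 7 and 9 with fluorogenic Ac-LGK(TFA)-AMC substrate. Enzyme–compound preincubation 5–10 min, then 2 h at 30 °C. Developer added; fluorescence read at plateau. 10-dose, 3-fold dilutions from 30 µM, in duplicate. IC50 from sigmoidal fit.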

HDAC6 [5] = settings: cited from earlier work; for activity against HDAC6 (in words) / selectivity over HDAC1 (in words): Figure 1a
acetylated α-tubulin [6] = assay: α-Tubulin acetylation in N2a cells; format: cell-based; settings: compared to vehicle
acetylated histone 3 = assay: Histone acetylation in N2a cells; format: cell-based; settings: compared to vehicle
How it was run: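 N2a cells treated at 1 µM or 10 nM; reference HDAC inhibitors served as positive controls. Histones extracted by kit; protein by micro BCA. Samples denatured in reducing buffer at 95 °C for 5 min and blotted to PVDF. Blocked in 5% BSA/TBST 1 h at RT; primaries overnight: acetyl-H3 K9+K14 1:1000, histone 4 1:1000. Ratios normalized to vehicle; n = 4; one-way ANOVA vs vehicle.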

| efflux ratio (MDCK-MDR1 cell line) | Papp A→B at 2 h (MDR1) [×10⁻⁶ cm/s] | Papp B→A at 2 h (MDR1) [×10⁻⁶ cm/s] | efflux ratio at 2 h (MDR1 (P-gp)) | SMILES | also measured |
| --- | --- | --- | --- | --- | --- |
| 9.83 | 2 | 19.7 | – | CN1CCc2c(c3ccccc3n2Cc2ccc(C(=O)NO)cc2)C1 [TubA, tubastatin A, reference compound] | selectivity against HDAC8 (in words) (HDAC6 [1]; Figure 2b and c): poorer selectivity; selectivity against the class I HDACs 1, 2, and 3 (in words) (HDAC6 [1]; Figure 2b and c): high selectivity; brain/plasma ratio ([2]; 8 min): 0.15; brain/plasma ratio ([2]; 60 min): 0.86; AUCbrain/AUCplasma [3]: 0.18 |
| 0.63 | 17.6 | 11 | < 1 | CN(C)c1ccc(Cc2ccc(C(=O)NO)cc2)cc1 [Compound 7, 4-[4-(Dimethylamino)benzyl]-N-hydroxybenzamide] | concentration at which acetylated α-tubulin levels are elevated (acetylated α-tubulin [4]): 10 µM |
| 2.95 | 0.66 | 2.05 | > 2.5 | Cn1c(NCc2ccc(C(=O)NO)cc2)nc2ccccc21 [Compound 12, N-Hydroxy-4-[[(1-methyl-1H-benz[d]imidazol-2-yl)amino]-methyl]benzamide] | – |
| 3.23 | 4.44 | 13.4 | > 2.5 | Cc1nc2ccc(F)cc2n1Cc1ccc(C(=O)NO)cc1 [Compound 8, 4-[(6-Fluoro-2-methyl-1-benzimidazolyl)methyl]-N-hydroxybenzamide] | activity against the class IIa isoforms (in words) (class IIa isoforms): strong activity |
| 0.70 | – | – | – | O=C(NO)c1ccc(Cn2cccn2)cc1 [Compound 6, 4-(1-Pyrazolylmethyl)-N-hydroxybenzamide] | Papp(A−B) (MDCK-MDR1 cell line): 7.35 10^−6, cm/s; Papp(B−A) (MDCK-MDR1 cell line): 5.24 10^−6, cm/s; concentration at which acetylated α-tubulin levels are elevated (acetylated α-tubulin [4]): 10 µM |
| 0.62 | 9.14 | 5.54 | < 1 | O=C(NO)c1ccc(CN2CCc3ccc(Cl)cc32)cc1 [Compound 10, 4-[(6-Chloroindolin-1-yl)methyl]-N-hydroxybenzamide] | concentration at which acetylated α-tubulin levels are elevated (acetylated α-tubulin [4]): 1 µM |

Further lines, the compound ahead of its results:

| SMILES | efflux ratio (MDCK-MDR1 cell line) | Papp A→B at 2 h (MDR1) [×10⁻⁶ cm/s] | Papp B→A at 2 h (MDR1) [×10⁻⁶ cm/s] | efflux ratio at 2 h (MDR1 (P-gp)) | also measured |
| --- | --- | --- | --- | --- | --- |
| O=C(NO)c1ccc(CN2CCCC2)cc1 [Compound 3, N-Hydroxy-4-(pyrrolidin-1-ylmethyl)benzamide] | – | – | – | – | HDAC6 activity (in words) (HDAC6 [1]): reduced HDAC6 activity |
| Cc1nc2ccccc2n1Cc1ccc(C(=O)NO)cc1F [Compound 9, 3-Fluoro-N-hydroxy-4-[(2-methyl-1-benzimidazolyl)methyl]-benzamide] | 4.23 | 3.89 | 13.2 | > 2.5 | activity against the class IIa isoforms (in words) (class IIa isoforms): strong activity |
| O=C(NO)c1ccc(Cn2cccc2)cc1 [Compound 4, 4-(1-Pyrrolylmethyl)-N-hydroxybenzamide] | – | – | – | – | activity against HDAC6 (in words) (HDAC6 [5]): nanomolar activity; selectivity over HDAC1 (in words) (HDAC6 [5]): high selectivity |
| CCN(CC)Cc1ccc(C(=O)NO)cc1 [Compound 2, 4-[(Diethylamino)methyl]-N-hydroxybenzamide] | – | – | – | – | HDAC6 activity (in words) (HDAC6 [1]): reduced HDAC6 activity |
| O=C(NO)c1ccccc1 [Compound 1, phenylhydroxamate, reference compound] | – | – | – | – | selectivity over class I HDACs (HDAC6 [5]): more than 10 fold; IC50 (HDAC6 [5]; read-out: IC50 against HDAC6): 115 nM |
| CC(/C=C/C(=O)NO)=C\[C@@H](C)C(=O)c1ccc(N(C)C)cc1 [TSA, Trichostatin A, reference compound] | – | – | – | – | ratio of acetylated α-tubulin to α-tubulin (acetylated α-tubulin [6]): increased levels of both acetylated α-tubulin and acetylated histone H3 significantly; levels of acetylated histone 3 to histone 4 (acetylated histone 3): increased levels of both acetylated α-tubulin and acetylated histone H3 significantly |
| O=C(NO)c1ccc(Cn2ccc3ccccc32)cc1 [Compound 5, 4-(1-Indolylmethyl)-N-hydroxybenzamide] | – | – | – | – | activity against HDAC6 (in words) (HDAC6 [5]): nanomolar activity; selectivity over HDAC1 (in words) (HDAC6 [5]): high selectivity |
| O=C(NO)c1ccc(CN2CCc3ccc(F)cc32)cc1 [Compound 11, 4-[(6-Fluoroindolin-1-yl)methyl]-N-hydroxybenzamide] | 1.05 | 10.5 | 11.1 | < 1 | concentration at which acetylated α-tubulin levels are elevated (acetylated α-tubulin [4]): 1 µM |
